Two molecules from ChEMBL document CHEMBL1649328, “Assessment of pandemic and seasonal influenza A (H1N1) virus susceptibility to neuraminidase inhibitors in three enzyme activity inhibition assays” (Antimicrob Agents Chemother, 2010) can be followed below.

Assay [1] concerns Influenza A virus. As to the kind of experiment: Antiviral activity against influenza A (A/Montana/02/2009 (H1N1)) virus harboring neuraminidase H275Y mutant after 30 mins by NA-star substrate based chemiluminescent assay. The assay is classed as functional, organism-based. The method in brief: (§1)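 Titrated virus in NA-Star buffer (26 mM MES, 4 mM CaCl2, pH 6.0) was preincubated with ten half-log inhibitor dilutions (0.03–1,000 nM final) for 30 min at 37°C, then with substrate for 30 min at room temperature. Accelerator solution was added and luminescence read for 0.1 s. IC50 came from a Vmax·[1−x/(K+x)] fit, mean of ≥3 experiments.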

In assay [2] the test system is Influenza A virus. As to the kind of experiment: Antiviral activity against influenza A (A/Osaka/180/2009 (H1N1)) virus harboring neuraminidase H275Y mutant after 30 mins by NA-star substrate based chemiluminescent assay. Format: functional, organism-based. The method in brief: as §1
The subject of assay [3] is Influenza A virus. As to the kind of experiment: Antiviral activity against influenza A (A/Washington/29/2009 (H1N1)) virus harboring neuraminidase H275Y mutant after 30 mins by NA-star substrate based chemiluminescent assay. Format: functional, organism-based. The method in brief:
as §1

Assay [4] has as its system Influenza A virus. As to the kind of experiment: Antiviral activity against influenza A (A/Singapore/57/2009 (H1N1)) virus harboring neuraminidase H275Y mutant after 30 mins by NA-star substrate based chemiluminescent assay. The assay is classed as functional, organism-based. The method in brief: as §1
Assay [5] concerns Influenza A virus. As to the kind of experiment: Antiviral activity against influenza A (A/Montana/02/2009 (H1N1)) virus harboring neuraminidase H275Y mutant after 30 mins by MUNANA substrate based fluorometric assay. The assay is classed as functional, organism-based. The method in brief:
(§2)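 Fluorometric NA inhibition with MUNANA (100 μM final). Titrated virus in NA-Star buffer (26 mM MES, 4 mM CaCl2, pH 6.0) was preincubated with ten half-log inhibitor dilutions (0.03–1,000 nM final) for 30 min at 37°C, then with substrate for 30 min at 37°C. The reaction was stopped with 0.1 M glycine in 25% ethanol, pH 10.7, and 4-methylumbelliferone was read at ex 365/em 450 nm. IC50 came from a Vmax·[1−x/(K+x)] fit, mean of ≥3 experiments.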

For assay [6], the system named is Influenza A virus. As to the kind of experiment: Antiviral activity against influenza A (A/Hong Kong/2369/2009 (H1N1)) virus harboring neuraminidase H275Y mutant after 30 mins by MUNANA substrate based fluorometric assay. The assay is classed as functional, organism-based. The method in brief:
as §2

The test system of assay [7] is Influenza A virus. As to the kind of experiment: Antiviral activity against influenza A (A/North Carolina/01/2009 (H1N1)) virus harboring neuraminidase H275Y mutant after 16 to 18 hrs by fetuin substrate based colorimetric assay. The assay is classed as functional, organism-based. The method in brief: (§3)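 Colorimetric NA inhibition with fetuin substrate. Virus was diluted in NA-Star buffer (26 mM MES, 4 mM CaCl2, pH 6.0) to give OD549 of 0.4–0.8 after 18 h. It was preincubated with ten half-log inhibitor dilutions (0.03–1,000 nM final) for 1 h at 37°C, then with fetuin (5.5 mg/ml final) for 16–18 h at 37°C. Released sialic acid was read at 549 nm after periodate/TBA reaction and butanol extraction. IC50 came from a Vmax·[1−x/(K+x)] fit, mean of ≥2 experiments.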

The subject of assay [8] is Influenza A virus. As to the kind of experiment: Antiviral activity against influenza A (A/Hong Kong/2369/2009 (H1N1)) virus harboring neuraminidase H275Y mutant after 16 to 18 hrs by fetuin substrate based colorimetric assay. The assay is classed as functional, organism-based. The method in brief:
as §3

Assay [9] deals with Influenza A virus. As to the kind of experiment: Ratio of IC50 for influenza A (A/Singapore/91/2009 (H1N1)) virus harboring neuraminidase H275Y mutant to IC50 for influenza A (A/Washington/29/2009 (H1N1)) virus expressing wild type enzyme by NA-star substrate based chemiluminescent assay. Format: functional. The method in brief:
(§4)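 Chemiluminescent NA inhibition in MES 26 mM/CaCl2 4 mM buffer, pH 6.0. […] Luminescence read for 0.1 s. IC50 from the fit y = Vmax·{1 − [x/(K + x)]}, mean of ≥3 experiments. Ratio is the H275Y variant IC50 over the pandemic wild-type reference IC50.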

In assay [10] the test system is Influenza A virus. As to the kind of experiment: Ratio of IC50 for influenza A (A/North Carolina/01/2009 (H1N1)) virus harboring neuraminidase H275Y mutant to IC50 for influenza A (A/Washington/29/2009 (H1N1)) virus expressing wild type enzyme by NA-star substrate based chemiluminescent assay. The assay is classed as functional.
Assay [11] has as its system Influenza A virus. As to the kind of experiment: Ratio of IC50 for influenza A (A/Hong Kong/2369/2009 (H1N1)) virus harboring neuraminidase H275Y mutant to IC50 for influenza A (A/Washington/29/2009 (H1N1)) virus expressing wild type enzyme by NA-star substrate based chemiluminescent assay. The assay is classed as functional.
In assay [12] the test system is Influenza A virus. As to the kind of experiment: Ratio of IC50 for influenza A (A/Singapore/57/2009 (H1N1)) virus harboring neuraminidase H275Y mutant to IC50 for influenza A (A/Washington/29/2009 (H1N1)) virus expressing wild type enzyme by NA-star substrate based chemiluminescent assay. The assay is classed as functional. The method in brief:
as §4

The subject of assay [13] is Influenza A virus. As to the kind of experiment: Ratio of IC50 for influenza A (A/North Carolina/02/2009 (H1N1)) virus harboring neuraminidase H275Y mutant to IC50 for influenza A (A/Washington/10/2008 (H1N1)) virus expressing wild type enzyme by MUNANA substrate based fluorometric assay. The assay is classed as functional.
The test system of assay [14] is Influenza A virus. As to the kind of experiment: Ratio of IC50 for influenza A (A/Singapore/91/2009 (H1N1))virus harboring neuraminidase H275Y mutant to IC50 for influenza A (A/Washington/29/2009 (H1N1)) virus expressing wild type enzyme by MUNANA substrate based fluorometric assay. The assay is classed as functional. The method in brief:
(§5)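 Fluorometric NA inhibition in MES/CaCl2 buffer, pH 6.0. Virus preincubated 30 min at 37°C with ten half-log inhibitor dilutions (0.03–1,000 nM final), then MUNANA (100 μM final) added for 30 min at 37°C. Stopped with 0.1 M glycine in 25% ethanol, pH 10.7. Read at ex 365/em 450 nm. IC50 curve-fitted, mean of ≥3 experiments. Ratio is variant IC50 over wild-type reference IC50.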

Assay [15] deals with Influenza A virus. As to the kind of experiment: Ratio of IC50 for influenza A (A/Montana/02/2009 (H1N1)) virus harboring neuraminidase H275Y mutant to IC50 for influenza A (A/Washington/29/2009 (H1N1)) virus expressing wild type enzyme by MUNANA substrate based fluorometric assay. Format: functional.
For assay [16], the system named is Influenza A virus. As to the kind of experiment: Ratio of IC50 for influenza A (A/Washington/29/2009 (H1N1)) virus harboring neuraminidase H275Y mutant to IC50 for influenza A (A/Washington/29/2009 (H1N1)) virus expressing wild type enzyme by MUNANA substrate based fluorometric assay. The assay is classed as functional. The method in brief:
as §5

The test system of assay [17] is Influenza A virus. As to the kind of experiment: Ratio of IC50 for influenza A (A/New York/18/2009 (H1N1)) virus harboring neuraminidase H275Y mutant to IC50 for influenza A (A/Washington/10/2008 (H1N1)) virus expressing wild type enzyme by fetuin substrate based colorimetric assay. The assay is classed as functional.
In assay [18] the test system is Influenza A virus. As to the kind of experiment: Ratio of IC50 for influenza A (A/Osaka/180/2009 (H1N1)) virus harboring neuraminidase H275Y mutant to IC50 for influenza A (A/Washington/29/2009 (H1N1)) virus expressing wild type enzyme by fetuin substrate based colorimetric assay. The assay is classed as functional. The method in brief: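 Colorimetric NA inhibition using a virus dilution that gave 0.4–0.8 OD549. Virus preincubated 1 h at 37°C with half-log inhibitor dilutions (0.03–1,000 nM final) in MES/CaCl2 pH 6.0 buffer. Fetuin (5.5 mg/ml final) then added for 18 h at 37°C. Released sialic acid detected by periodate oxidation and thiobarbituric acid, butanol extraction, read at 549 nm. IC50 curve-fitted, ≥2 experiments. Ratio is variant IC50 over wild-type reference IC50.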

One may read the IC50 as the midpoint of a concentration-inhibition curve. High values mean a need for much substance, low ones inhibition by little substance. As for `C/C=C\[C@@H]1C[C@H](C(=O)O)N[C@H]1[C@@H](NC(C)=O)[C@](C)(CCC)OC`, the IC50 was 1 nM in the assay with Influenza A virus [1]; 0.91 nM in the assay with Influenza A virus [2]; 1.62 nM with Influenza A virus [3]; 1.06 nM in the assay with Influenza A virus [4]; 2.6 nM in the assay on Influenza A virus [5]; 1.67 nM with Influenza A virus [6]. In addition, the IC50 in the assay on Influenza A virus [7] turned out to be 2.32 nM; in the assay with Influenza A virus [8], 3.56 nM. Besides, the “Ratio IC50” value with Influenza A virus [9] came to 1; with Influenza A virus [10], 5; in the assay on Influenza A virus [11] it was 3; with Influenza A virus [12] it was 3; with Influenza A virus [13] it was 1; in the assay on Influenza A virus [14], 1. In addition, the “Ratio IC50” value in the assay with Influenza A virus [15] is on record as 5; in the assay on Influenza A virus [16], 3; with Influenza A virus [17] it was 1; in the assay with Influenza A virus [18], 3.

Consider `CCC(CC)[C@H](NC(C)=O)[C@@H]1[C@H](O)[C@@H](C(=O)O)C[C@H]1NC(=N)N` [PERAMIVIR ANHYDROUS], for which the IC50 in the assay on Influenza A virus [1] turned out to be 15 nM; in the assay on Influenza A virus [2] it was 13.1 nM; in the assay on Influenza A virus [3], 12.5 nM; in the assay with Influenza A virus [4], 11.8 nM; in the assay with Influenza A virus [5], 197 nM; in the assay on Influenza A virus [6], 128 nM. For the same molecule, the half-maximal inhibitory concentration (IC50) in the assay on Influenza A virus [7] came to 105 nM; in the assay on Influenza A virus [8], 162 nM. Further, the “Ratio IC50” value with Influenza A virus [9] stood at 1; with Influenza A virus [10], 125; in the assay with Influenza A virus [11] it was 66; with Influenza A virus [12], 84; with Influenza A virus [13] it was 1; in the assay with Influenza A virus [14], 1. The “Ratio IC50” value in the assay on Influenza A virus [15] stood at 1095; in the assay on Influenza A virus [16] it was 751; in the assay on Influenza A virus [17], 1; in the assay with Influenza A virus [18] it was 398.
